Results published in article PMC5586474 (Journal of the American Heart Association: Cardiovascular …, 2017).

Legend:
[1] = system: α1‐AR; test: PE‐induced IP3 production; assay type: cell-based, human; details: 1 μmol/L PE; for effect of α1‐AR antagonist on PE‐induced IP3 production: antagonist 10 μmol/L, 30 minutes, 37°C, Figure 5E
[2] = molecular target: ACKR3 (Homo sapiens, UniProt P25106); test: PRESTO‐Tango β‐arrestin 2 recruitment assay for ACKR3; assay type: cell-based; details: HTLA cells, overnight, 37°C, n=3
ACKR3, sequence (P25106 whole entry): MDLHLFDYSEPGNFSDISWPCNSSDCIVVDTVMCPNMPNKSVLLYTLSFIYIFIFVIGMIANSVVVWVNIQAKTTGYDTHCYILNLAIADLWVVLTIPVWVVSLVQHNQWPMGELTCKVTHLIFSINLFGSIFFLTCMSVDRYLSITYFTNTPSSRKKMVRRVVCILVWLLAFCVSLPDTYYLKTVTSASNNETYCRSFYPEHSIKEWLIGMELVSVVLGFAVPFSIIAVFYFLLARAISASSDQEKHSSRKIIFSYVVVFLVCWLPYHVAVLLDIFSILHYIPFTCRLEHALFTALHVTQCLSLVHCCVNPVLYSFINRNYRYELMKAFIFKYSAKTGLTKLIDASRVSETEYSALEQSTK

[3] = system: rat mesenteric arteries; details: isolated mesenteric rat arteries; cited from earlier work
[4] = system: ACKR3:α1B‐AR; test: PLA, ACKR3:α1B‐AR interaction in hVSMCs; assay type: cell-based, human; details: peptide 10 μmol/L, 30 minutes, 37°C; vs vehicle; Figure 8B; n=3
Method in brief: (§1)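 hVSMCs got vehicle or test peptide (10 μmol/L, 30 min, 37°C), were washed, fixed in 4% PFA (15 min, RT) and blocked overnight at 4°C in 3% BSA/PBS. Receptor‐specific primaries (1:500) ran 105 min at 37°C, then PLA probes (1:5) 60 min, ligation 30 min and amplification 100 min, all at 37°C. DAPI‐mounted spots were counted per cell from 10 images per condition per experiment.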

[5] = system: CXCR4:α1D‐AR; test: PLA, CXCR4:α1D‐AR interaction in hVSMCs; assay type: cell-based, human; details: peptide 10 μmol/L, 30 minutes, 37°C; vs vehicle; Figure 8B; n=3
Method in brief: as §1

[6] = system: ACKR3:α1A‐AR; test: PLA, ACKR3:α1A‐AR interaction in hVSMCs; assay type: cell-based, human; details: peptide 10 μmol/L, 30 minutes, 37°C; vs vehicle; Figure 8B; n=3
Method in brief: as §1

[7] = system: ACKR3:CXCR4; test: PLA, ACKR3:CXCR4 interaction in hVSMCs; assay type: cell-based, human; details: peptide 10 μmol/L, 30 minutes, 37°C; vs vehicle; Figure 8B; n=3
Method in brief: as §1

[8] = system: rat mesenteric arteries; test: Pressure myography, PE‐induced vasoconstriction of isolated mesenteric arteries; set-up: species or system rat (Sprague‐Dawley); details: TM peptide 100 μmol/L vs vehicle; 80 mm Hg; Figure 9G; n=3
Method in brief: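 Mesenteric arteries from male Sprague-Dawley rats (isoflurane 3.5% anaesthesia) kept in bicarbonate salt buffer (130 mmol/L NaCl, 4.7 mmol/L KCl, 5.5 mmol/L d-glucose, 1.16 mmol/L CaCl₂), gassed 95% O₂/5% CO₂, 37°C. Vessels pressurized to 80 mm Hg, pretreated with vehicle or test peptide (10 or 100 μmol/L). Cumulative PE added to bath; dose-response curves fitted by nonlinear regression.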

[9] = system: CXCR4:α1B‐AR; test: PLA, CXCR4:α1B‐AR interaction in hVSMCs; assay type: cell-based, human; details: peptide 10 μmol/L, 30 minutes, 37°C; vs vehicle; Figure 8B; n=3
Method in brief: as §1

[10] = system: ACKR3:α1D‐AR; test: PLA, ACKR3:α1D‐AR interaction in hVSMCs; assay type: cell-based, human; details: peptide 10 μmol/L, 30 minutes, 37°C; vs vehicle; Figure 8B; n=3
Method in brief: as §1

[11] = system: α1b‐AR; test: PRESTO‐Tango β‐arrestin 2 recruitment assay for α1b‐AR; assay type: cell-based; details: PE plus 10 μmol/L TM peptide; HTLA cells, overnight, 37°C; Figure 9C; n=3
Method in brief: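 HTLA cells were transfected with the α1B‐AR‐Tango plasmid (1.5 μg, Lipofectamine 3000). The next day they were replated at 1×10⁵/well on poly‐L‐lysine and left to attach for ≥4 h. PE ± 10 μmol/L test peptide, made at twice final concentration in medium, was added 1:1 and incubated overnight at 37°C. Luminescence was read with Bright‐Glo in HBSS/20 mmol/L HEPES, as % of RLU at […].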

Row | Compound | effect of α1‐AR antagonist on PE‐induced IP3 production ([1]; 5 minutes, n=3) | effect of TM peptide on PLA signals for ACKR3:α1B‐AR [4] | effect of TM peptide on PLA signals for CXCR4:α1D‐AR [5] | effect of TM peptide on PLA signals for ACKR3:α1A‐AR [6] | effect of TM peptide on PLA signals for ACKR3:CXCR4 [7] | effect of TM peptide on PLA signals for CXCR4:α1B‐AR [9] | effect of TM peptide on PLA signals for ACKR3:α1D‐AR [10] | further results
1 | COc1cc2nc(N3CCN(C(=O)c4ccco4)[C@H]4CCCC[C@H]43)nc(N)c2cc1OC (racemic) [cyclazosin, Cyclazosin] | could be inhibited |  |  |  |  |  |  | 
2 | COc1ccccc1N1CCN(CCN2C(=O)CC3(CCCC3)CC2=O)CC1 [BMY 7378] | could be inhibited |  |  |  |  |  |  | 
3 | CNC[C@H](O)c1cccc(O)c1 [PE, Phenylephrine] |  |  |  |  |  |  |  | increase of cellular IP3 concentrations on PE stimulation after NT siRNA ([1]; hVSMCs incubated with NT siRNA, Figure 5D, n=4): 4.8 fold; increase of cellular IP3 concentrations on PE stimulation ([1]; hVSMCs without siRNA, 5 minutes, Figure 2B, n=3): 5.3 fold
4 | Cc1ccc(N(CC2=NCCN2)c2cccc(O)c2)cc1 [phentolamine, Phentolamine] | could be inhibited |  |  |  |  |  |  | 
5 | CXCL11: natural ACKR3 agonist; chemokine, from Protein Foundry |  |  |  |  |  |  |  | EC50 ([2]; read-out: EC50 for β‐arrestin 2 recruitment to ACKR3, agonist, luminescence, Figure 2A, mean±SEM): 16.5 ± 4.9 nM
6 | CXCL12: natural ACKR3 agonist; cognate ligand of CXCR4 and ACKR3, from Protein Foundry |  |  |  |  |  |  |  | CXCL12 effect on PE‐induced signaling in the presence of the TM2 peptide ([1]; hVSMCs, TM2 10 μmol/L plus CXCL12 1 μmol/L, Figure 9E): did not enhance PE‐induced signaling; effect on PE‐induced vasoconstriction [3]: attenuates PE‐induced vasoconstriction
7 | DDDLHVTQCLSLVHCCVNPVLYSFIN [TM7] |  | did not alter signals | did not significantly affect signals | significantly increased the number of PLA signals for ACKR3:α1A‐AR complexes | reduced after incubation with all TM peptide analogs (TM2>TM4>TM7) | did not significantly affect signals | did not alter signals | effect of TM peptide on potency of PE to induce vasoconstriction (significance) [8]: P>0.05 versus vehicle
8 | VVCILWLLAFCVSLPDTYYLDD [TM4] |  | reduced PLA signals for ACKR3:α1B‐AR complexes | did not affect signals for CXCR4:α1D‐AR complexes | without affecting ACKR3:α1A/D‐AR interactions | reduced after incubation with all TM peptide analogs (TM2>TM4>TM7) | increased signals for CXCR4:α1B‐AR complexes | without affecting ACKR3:α1A/D‐AR interactions | effect of TM peptide on potency of PE to induce vasoconstriction (significance) [8]: P>0.05 versus vehicle
9 | YILNLAIADLWVVLTIPVWVVDDD [TM2] |  | significantly reduced PLA signals | did not affect signals for CXCR4:α1D‐AR complexes | did not affect signals for ACKR3:α1A‐AR complexes | reduced after incubation with all TM peptide analogs (TM2>TM4>TM7) | increased signals for CXCR4:α1B‐AR complexes | significantly reduced PLA signals | activation of ACKR3 by TM peptide (β‐arrestin 2 recruitment) ([2]; peptide alone, Figure 9A): without intrinsic agonist activity within the tested range of concentrations; effect of TM peptide on PE‐induced β‐arrestin 2 recruitment to α1b‐AR [11]: did not inhibit β‐arrestin 2 recruitment to recombinant α1b‐AR on PE stimulation
